ChEMBL document CHEMBL1132143, “Effect of A-ring modifications on the DNA-binding behavior and cytotoxicity of pyrrolo[2,1-c][1,4]benzodiazepines” (J Med Chem, 1999)

Assays:
Calf thymus DNA [1] = experiment: Tested for thermal denaturation against CT-DNA at 18 hours; conditions: Bos taurus
Calf thymus DNA [2] = experiment: Tested for thermal denaturation against CT-DNA at 0 hours; type: nucleic-acid assay; conditions: Bos taurus
Summary of the method: (§1)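 CT-DNA (42% G+C) at 100 μM in DNA phosphate with compound at 20 μM (5:1 ratio). Buffer pH 7.00, 10 mM sodium phosphate, 1 mM EDTA, ≤0.6% v/v MeOH. Incubated at 37.0 °C for the stated time. Melted at 1 °C/min from 45 to 98 °C, read at 260 nm. ΔTm is Tm with ligand minus free DNA Tm, MeOH-corrected; mean ± SD of ≥3 runs.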

[3] = Tested for cytotoxicity against ADJ/PC6 plasmacytoma; type: functional, cell-based, Mus musculus
Summary of the method: (§2)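 ADJ/PC6 mouse plasmacytoma grown in suspension. Seeded day 0 at 3–5 × 10^4 cells/mL in Dulbecco's medium with 20% horse serum. Log-phase confirmed day 1, then compound added for 72 h at 37 °C. Cells counted day 4 by Coulter counter. IC50 is the dose giving 50% growth inhibition versus solvent controls. Screened 10^-4–10^-11 M in 10-fold steps, <0.05% v/v DMSO.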

Calf thymus DNA [4] = experiment: Tested for thermal denaturation against CT-DNA at 4 hours; type: nucleic-acid assay; conditions: Bos taurus
Summary of the method: as §1

L1210 [5] = experiment: Tested for cytotoxicity against L1210 Leukemia cell; type: functional, cell-based; conditions: Mus musculus
Summary of the method: (§3)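 L1210 mouse leukemia grown in suspension. Seeded day 0 at 10^4 cells/mL in RPMI 1640 with 10% horse serum. Log phase checked day 1, then compound added for 48 h at 37 °C. Cells counted day 3 by Coulter counter. IC50 is 50% growth inhibition versus solvent-treated controls. Dose range 10^-4–10^-11 M in 10-fold steps, <0.05% v/v DMSO.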

CH1 = experiment: Tested for cytotoxicity against CH1 human ovarian cells; type: functional, cell-based
Summary of the method: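 CH1 human ovarian monolayer, plated day 0 at 100–200 cells per T25 flask in Dulbecco's medium with 10% fetal calf serum and allowed to attach overnight. Compound added day 1 and left continuously at 37 °C. Colonies fixed day 9 in EtOH, stained with methylene blue and counted. IC50 is 50% inhibition versus solvent controls. Range 10^-4–10^-11 M, 10-fold steps.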

L1210 [6] = experiment: Tested for cytotoxicity against L1210 mouse Leukemia cell; type: functional, cell-based
Summary of the method: as §3

[7] = Tested for cytotoxicity against ADJ/PC6 mouse plasmacytoma; type: functional, cell-based
Summary of the method: as §2

Calf thymus DNA [8] = experiment: Tested for thermal denaturation against CT-DNA; conditions: Bos taurus

| ΔTm (Calf thymus DNA [1]) [°C] | ΔTm (Calf thymus DNA [2]) [°C] | ΔTm (Calf thymus DNA [4]) [°C] | ΔTm (Calf thymus DNA [8]) [°C] | Compound | IC50 [3] [nM] | IC50 (L1210 [5]) [nM] | IC50 (CH1) [nM] | IC50 (L1210 [6]) [nM] | IC50 [7] [nM] |
| --- | --- | --- | --- | --- | --- | --- | --- | --- | --- |
| 0.4 | 0.2 | 0.4 | – | COc1cc2c(cc1OCc1ccccc1)N=C[C@@H]1CCCN1C2=O | 370 | 3000 | 1000 | – | – |
| 0.6 | 0.3 | 0.5 | – | COc1cc2c(cc1O)C(=O)N1CCC[C@H]1C=N2 | 2700 | 2700 | 200 | – | – |
| 0.6 | 0.3 | 0.5 | – | COC(=O)CCOc1cc2c(cc1OC)C(=O)N1CCC[C@H]1C=N2 | – | – | 4400 | – | – |
| – | 0.1 | 0.2 | 0.3 | COc1nc(OC)c2c(n1)C(=O)N1CCC[C@H]1C=N2 | – | – | – | 42000 | – |
| 0.6 | 0.2 | 0.4 | – | COc1cc2c(cc1OCCCOCc1ccccc1)N=C[C@@H]1CCCN1C2=O | 2300 | 2400 | 290 | – | – |
| 0.5 | 0.1 | 0.3 | – | O=C1c2cc3c(cc2N=C[C@@H]2CCCN12)OCCO3 | 3400 | 2700 | 460 | – | – |
| – | 0.2 | 0.3 | 0.5 | COC(=O)c1c2c(nn1C)C(=O)N1CCC[C@H]1C=N2 | – | – | > 100000 | 35000 | > 50000 |
| – | 0.1 | 0.2 | 0.4 | COc1cc2c(cc1NC(=O)OCc1ccccc1)N=C[C@@H]1CCCN1C2=O | – | – | 1800 | 4500 | 3200 |
| 0.4 | 0.1 | 0.2 | – | O=C1c2cc3c(cc2N=C[C@@H]2CCCN12)OCO3 | 1900 | 1500 | 260 | – | – |
| 0.6 | 0.3 | 0.4 | – | O=C1c2ccccc2N=C[C@@H]2CCCN12 | 38000 | > 100000 | 42000 | – | – |

Further lines, the compound ahead of its results:

| Compound | ΔTm (Calf thymus DNA [1]) [°C] | ΔTm (Calf thymus DNA [2]) [°C] | ΔTm (Calf thymus DNA [4]) [°C] | ΔTm (Calf thymus DNA [8]) [°C] | IC50 [3] [nM] | IC50 (L1210 [5]) [nM] | IC50 (CH1) [nM] | IC50 (L1210 [6]) [nM] | IC50 [7] [nM] |
| --- | --- | --- | --- | --- | --- | --- | --- | --- | --- |
| CCCCOC1CC[C@H]2C=Nc3cc(O)c(OC)cc3C(=O)N12 (some centres undefined) | 0.8 | 0.5 | 0.6 | – | 1300 | 2700 | 430 | – | – |
| COC1Nc2c(ccc(C)c2O)C(=O)N2C=C(/C=C/C(N)=O)C[C@@H]12 (some centres undefined) | 13 | 9.4 | 11.2 | – | – | – | 320 | 22 | 2.8 |
| CO[C@H]1Nc2nccnc2C(=O)N2CCC[C@@H]12 | – | 0.3 | 0.6 | 0.7 | – | – | 17000 | – | – |
| COc1cc2c(cc1O)N=C[C@@H]1CCCN1C2=O | – | 0.3 | 0.5 | – | 330 | – | 100 | – | – |
| CO[C@@H]1Nc2ncccc2C(=O)N2CCC[C@@H]12 | – | 0.3 | 0.5 | 0.5 | – | – | 43000 | 13000 | > 50000 |
| CO[C@H]1Nc2ncccc2C(=O)N2CCC[C@@H]12 | – | 0.3 | 0.5 | 0.5 | – | – | 43000 | 13000 | > 50000 |
| C/C=C1\C[C@H]2C=Nc3cc(O)c(OC)cc3C(=O)N2C1 | 2.6 | 1 | 2.4 | – | 1.8 | 3.7 | 0.13 | – | – |
